Measured values published in ChEMBL document CHEMBL4689842, “EUbOPEN Chemogenomics Library wave 1” (2021).

Tested on: HEK-293T
Assay: Multiplex assay against HEK293T;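 on Population Tubulin-Different-Phenotype (%): share of the cells with healthy nuclei that show this phenotype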
Type: toxicity, cell-based
Details: human
In short: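 Phenotypes for tubulin, mitochondrial mass and membrane permeability are expressed as per cents of healthy-nucleus cells. Cells were stained live at seeding with Hoechst33342, BioTracker Green Microtubule Cytoskeleton Dye, MitoTracker Red and Annexin V Alexa Fluor 680, then imaged after compound addition on a CQ1 microscope at 37°C and 5% CO2. Machine-learning gating in CellPathfinder separated Hoechst high-intensity objects from normal cells, divided normal cells by nuclear state (healthy, pyknosed, fragmented) and divided pyknosed cells into mitotic or apoptotic.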

[1] = 12 h, 1 µM, compound concentration 1 uM, replicate 1
[2] = 12 h, 1 µM, compound concentration 1 uM, replicate 2
[3] = 12 h, 10 µM, compound concentration 10 uM, replicate 1
[4] = 12 h, 10 µM, compound concentration 10 uM, replicate 2
[5] = 24 h, 1 µM, compound concentration 1 uM, replicate 1
[6] = 24 h, 1 µM, compound concentration 1 uM, replicate 2
[7] = 24 h, 10 µM, compound concentration 10 uM, replicate 1
[8] = 24 h, 10 µM, compound concentration 10 uM, replicate 2

For `O=c1[nH]c2ccccc2n1C1CCN(Cc2ccc(-c3[nH]c4cc5ncnc5cc4nc3-c3ccccc3)cc2)CC1`, the “Population Apoptotic (%)” value [1] was 16%, the “Population Fragmented Nuclei (%)” value [1] was 13% and the “Population Healthy Nuclei (%)” value [1] was 69%. For the same compound, the “Population Hoechst High Intensity Objects (%)” value [1] was 7%, the “Population Membrane Permeable-Phenotype (%)” value [1] was 7% and the “Population Mitochondria Different-Phenotype (%)” value [1] was 3%. For the same compound, the “Population Mitotic Cells (%)” value [1] was 83%, the “Population Normal (%)” value [1] was 92% and the “Population Pyknosed Nuclei (%)” value [1] was 16%. The “Population Tubulin-Different-Phenotype (%)” value [1] was 6%, the “Total Cell Count” value [1] was 646 and the “Population Apoptotic (%)” value [2] was 10%. The “Population Fragmented Nuclei (%)” value [2] was 5%, the “Population Healthy Nuclei (%)” value [2] was 89% and the “Population Hoechst High Intensity Objects (%)” value [2] was 2%. For the same compound, the “Population Membrane Permeable-Phenotype (%)” value [2] was 5%, the “Population Mitochondria Different-Phenotype (%)” value [2] was 23% and the “Population Mitotic Cells (%)” value [2] was 90%. For the same compound, the “Population Normal (%)” value [2] was 97%, the “Population Pyknosed Nuclei (%)” value [2] was 5% and the “Population Tubulin-Different-Phenotype (%)” value [2] was 43%. The “Total Cell Count” value [2] was 1621, the “Population Apoptotic (%)” value [3] was 38% and the “Population Fragmented Nuclei (%)” value [3] was 10%. For the same compound, the “Population Healthy Nuclei (%)” value [3] was 50%, the “Population Hoechst High Intensity Objects (%)” value [3] was 20% and the “Population Membrane Permeable-Phenotype (%)” value [3] was 22%. For the same compound, the “Population Mitochondria Different-Phenotype (%)” value [3] was 40%, the “Population Mitotic Cells (%)” value [3] was 61% and the “Population Normal (%)” value [3] was 79%. For the same compound, the “Population Pyknosed Nuclei (%)” value [3] was 39%, the “Population Tubulin-Different-Phenotype (%)” value [3] was 91% and the “Total Cell Count” value [3] was 661. For the same compound, the “Population Apoptotic (%)” value [4] was 24%, the “Population Fragmented Nuclei (%)” value [4] was 2% and the “Population Healthy Nuclei (%)” value [4] was 71%. For the same compound, the “Population Hoechst High Intensity Objects (%)” value [4] was 13%, the “Population Membrane Permeable-Phenotype (%)” value [4] was 13% and the “Population Mitochondria Different-Phenotype (%)” value [4] was 51%. The “Population Mitotic Cells (%)” value [4] was 75%, the “Population Normal (%)” value [4] was 86% and the “Population Pyknosed Nuclei (%)” value [4] was 25%. The “Population Tubulin-Different-Phenotype (%)” value [4] was 86%, the “Total Cell Count” value [4] was 974 and the “Population Apoptotic (%)” value [5] was 11%. For the same compound, the “Population Fragmented Nuclei (%)” value [5] was 14%, the “Population Hoechst High Intensity Objects (%)” value [5] was 6% and the “Population Membrane Permeable-Phenotype (%)” value [5] was 17%. The “Population Mitochondria Different-Phenotype (%)” value [5] was 3%, the “Population Mitotic Cells (%)” value [5] was 88% and the “Population Normal (%)” value [5] was 93%. The “Population Pyknosed Nuclei (%)” value [5] was 5%, the “Population Tubulin-Different-Phenotype (%)” value [5] was 14% and the “Total Cell Count” value [5] was 776. For the same compound, the “Population Apoptotic (%)” value [6] was 7%, the “Population Fragmented Nuclei (%)” value [6] was 17% and the “Population Healthy Nuclei (%)” value [6] was 79%. For the same compound, the “Population Hoechst High Intensity Objects (%)” value [6] was 4%, the “Population Membrane Permeable-Phenotype (%)” value [6] was 14% and the “Population Mitochondria Different-Phenotype (%)” value [6] was 6%. The “Population Mitotic Cells (%)” value [6] was 92%, the “Population Normal (%)” value [6] was 95% and the “Population Pyknosed Nuclei (%)” value [6] was 3%. The “Population Tubulin-Different-Phenotype (%)” value [6] was 52%, the “Total Cell Count” value [6] was 2517 and the “Population Apoptotic (%)” value [7] was 54%. The “Population Fragmented Nuclei (%)” value [7] was 12%, the “Population Healthy Nuclei (%)” value [7] was 56% and the “Population Hoechst High Intensity Objects (%)” value [7] was 31%. The “Population Membrane Permeable-Phenotype (%)” value [7] was 9%, the “Population Mitochondria Different-Phenotype (%)” value [7] was 70% and the “Population Mitotic Cells (%)” value [7] was 45%. The “Population Normal (%)” value [7] was 68%, the “Population Pyknosed Nuclei (%)” value [7] was 31% and the “Population Tubulin-Different-Phenotype (%)” value [7] was 83%. For the same compound, the “Total Cell Count” value [7] was 612, the “Population Apoptotic (%)” value [8] was 28% and the “Population Fragmented Nuclei (%)” value [8] was 2%. For the same compound, the “Population Healthy Nuclei (%)” value [8] was 71%, the “Population Hoechst High Intensity Objects (%)” value [8] was 23% and the “Population Membrane Permeable-Phenotype (%)” value [8] was 6%. The “Population Mitochondria Different-Phenotype (%)” value [8] was 67%, the “Population Mitotic Cells (%)” value [8] was 71% and the “Population Normal (%)” value [8] was 76%. The “Population Pyknosed Nuclei (%)” value [8] was 26%, the “Population Tubulin-Different-Phenotype (%)” value [8] was 72% and the “Total Cell Count” value [8] was 883.
